Common to all, as to format: cell-based
Test [1] has as its target T1, Estrogen receptor (Homo sapiens) (UniProt P03372).
T1 sequence (whole entry): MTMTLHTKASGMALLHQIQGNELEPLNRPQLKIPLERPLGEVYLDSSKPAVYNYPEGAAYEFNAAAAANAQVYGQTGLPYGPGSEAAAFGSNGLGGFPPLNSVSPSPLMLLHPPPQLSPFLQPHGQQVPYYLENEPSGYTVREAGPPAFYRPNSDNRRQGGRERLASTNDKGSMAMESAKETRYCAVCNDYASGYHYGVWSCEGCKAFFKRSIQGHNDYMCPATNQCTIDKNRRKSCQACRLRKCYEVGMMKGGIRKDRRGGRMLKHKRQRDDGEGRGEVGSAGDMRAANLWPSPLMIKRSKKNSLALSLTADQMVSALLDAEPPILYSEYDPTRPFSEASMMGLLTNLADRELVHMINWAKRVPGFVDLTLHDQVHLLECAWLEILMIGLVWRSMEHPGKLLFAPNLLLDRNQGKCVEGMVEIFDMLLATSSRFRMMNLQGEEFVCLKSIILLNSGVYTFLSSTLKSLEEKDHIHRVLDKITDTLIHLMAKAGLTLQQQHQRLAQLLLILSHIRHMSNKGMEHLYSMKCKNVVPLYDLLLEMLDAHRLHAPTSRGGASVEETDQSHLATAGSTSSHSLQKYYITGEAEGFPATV
Put plainly: Downregulation of ERalpha expression in human MCF7 cells at 10 uM after 6 hrs by Western blot method relative to beta-actin. In a few lines:
(§1)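 MCF-7 cells kept in DMEM with 10% FBS, kanamycin and 10 μg/mL insulin, then exposed to compounds for 6 h. Lysates made in SDS buffer (0.1 M Tris-HCl pH 8.0, 10% glycerol, 1% SDS), boiled, BCA-normalized and run on SDS-PAGE. Blots probed with anti-ERα, AR, AhR or VDR and β-actin or lamin B. Chemiluminescence quantified as target/loading-protein ratio; means ± S.E., n=3.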

Test [2] has as its target T1, Estrogen receptor (Homo sapiens). Briefly: Downregulation of ERalpha expression in human MCF7 cells at 1 uM after 6 hrs by Western blot method relative to lamin B. In a few lines:
as §1
In general terms: A western blot detects proteins with antibodies after separation by electrophoresis.

For test [3], the target named is T2, Androgen receptor (Homo sapiens) (UniProt P10275).
T2 sequence (whole entry): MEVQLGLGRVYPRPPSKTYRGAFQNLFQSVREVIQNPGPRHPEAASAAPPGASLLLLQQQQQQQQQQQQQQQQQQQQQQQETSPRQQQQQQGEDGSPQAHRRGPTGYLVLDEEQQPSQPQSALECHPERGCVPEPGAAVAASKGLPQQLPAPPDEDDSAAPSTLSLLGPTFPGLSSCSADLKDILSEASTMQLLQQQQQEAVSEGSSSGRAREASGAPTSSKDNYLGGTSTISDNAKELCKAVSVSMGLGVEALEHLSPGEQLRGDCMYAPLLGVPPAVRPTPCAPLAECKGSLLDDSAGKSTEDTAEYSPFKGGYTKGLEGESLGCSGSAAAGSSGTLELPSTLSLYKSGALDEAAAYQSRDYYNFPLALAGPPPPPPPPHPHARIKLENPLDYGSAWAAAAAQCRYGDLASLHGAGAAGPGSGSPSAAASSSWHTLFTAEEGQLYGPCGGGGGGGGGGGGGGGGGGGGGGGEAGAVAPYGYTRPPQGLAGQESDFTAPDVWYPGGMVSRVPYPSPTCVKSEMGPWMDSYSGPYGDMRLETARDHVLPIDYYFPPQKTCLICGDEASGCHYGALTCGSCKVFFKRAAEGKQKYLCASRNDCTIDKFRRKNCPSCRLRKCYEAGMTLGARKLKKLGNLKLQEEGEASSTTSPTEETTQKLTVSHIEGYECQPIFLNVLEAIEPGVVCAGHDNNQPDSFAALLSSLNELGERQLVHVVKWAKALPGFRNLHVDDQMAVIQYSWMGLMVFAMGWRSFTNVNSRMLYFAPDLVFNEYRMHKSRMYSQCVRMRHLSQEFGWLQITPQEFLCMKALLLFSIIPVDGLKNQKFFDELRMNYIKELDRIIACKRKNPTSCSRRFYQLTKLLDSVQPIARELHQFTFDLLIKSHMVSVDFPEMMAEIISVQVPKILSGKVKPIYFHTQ
Briefly: Downregulation of androgen receptor expression in human MCF7 cells at 1 uM after 6 hrs by Western blot method relative to lamin B. In a few lines: as §1

The target of test [4] is T3, Vitamin D3 receptor (Homo sapiens) (UniProt P11473).
T3 sequence (whole entry): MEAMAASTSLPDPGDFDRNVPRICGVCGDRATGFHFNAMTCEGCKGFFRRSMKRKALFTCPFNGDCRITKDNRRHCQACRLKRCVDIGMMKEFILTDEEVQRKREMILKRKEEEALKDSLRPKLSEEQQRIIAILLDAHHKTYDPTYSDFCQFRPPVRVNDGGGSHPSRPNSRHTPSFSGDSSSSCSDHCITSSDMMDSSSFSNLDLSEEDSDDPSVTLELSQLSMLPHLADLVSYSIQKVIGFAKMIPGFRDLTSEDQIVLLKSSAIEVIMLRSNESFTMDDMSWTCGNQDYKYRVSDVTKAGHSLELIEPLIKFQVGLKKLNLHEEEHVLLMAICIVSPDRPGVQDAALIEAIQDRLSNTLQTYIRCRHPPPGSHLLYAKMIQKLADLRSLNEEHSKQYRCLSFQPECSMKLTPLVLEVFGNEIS
Briefly: Downregulation of VDR expression in human MCF7 cells at 3 uM after 6 hrs by Western blot method relative to lamin B. In a few lines:
as §1

Test [5] has as its target T1, Estrogen receptor (Homo sapiens). Put plainly: Downregulation of ERalpha expression in human MCF7 cells at 10 uM after 6 hrs in presence of proteasome inhibitor MG132 by Western blot method relative to lamin B. In a few lines: as §1
For test [6], the target named is T2, Androgen receptor (Homo sapiens). Briefly: Downregulation of androgen receptor expression in human MCF7 cells at 3 uM after 6 hrs in presence of proteasome inhibitor MG132 by Western blot method relative to lamin B. In a few lines: as §1
The target in test [7] is T3, Vitamin D3 receptor (Homo sapiens). Briefly: Downregulation of VDR expression in human MCF7 cells at 1 uM after 6 hrs in presence of proteasome inhibitor MG132 by Western blot method relative to lamin B. In a few lines:
as §1

Take `CCCCCCCCCCNCCOc1ccc(C(CCC)(CCC)c2ccc(O)c(C)c2)cc1C`: the Activity in test [1] is 44%; in test [2], 58 to 76%; in test [3], 94%; in test [4] it was 99%; in test [5], 105%; in test [6] it was 78%. For the same molecule, the Activity in test [7] was 98%.

These data come from ChEMBL document CHEMBL4138058, “Design and synthesis of novel selective estrogen receptor degradation inducers based on the diphenylheptane skeleton” (Medchemcomm, 2017).
